Our source for the Kd, IC50 and Decrease values is ChEMBL document CHEMBL1125382, “Benzazepinone calcium channel blockers. 2. Structure-activity and drug metabolism studies leading to potent antihypertensive agents. Comparison with benzothiazepinones” (J Med Chem, 1992).

In general, Kd refers to the concentration at which binding is half-saturated. The term IC50 denotes the concentration at which inhibition is half-maximal. A higher IC50 goes with lower potency.

Assay [1] in a line: In Vitro evaluation for the affinity for the diltiazem receptor in isolated guinea pig skeletal muscle microsomal preparations by inhibiting [3H]diltiazem binding. The assay is classed as microsomes, Cavia porcellus, Muscle tissue. The gist of the method:
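Membranes from male guinea pig (350–450 g) hind-limb muscle, mainly quadriceps and gastrocnemius, in 50 mM Tris-HCl. 125–250 μg protein incubated with [3H]-d-cis-diltiazem and competing drug, 250 μL final, 30 °C for 1 h. Rapid GF/B filtration and scintillation counting. Nonspecific binding defined with 100 μM unlabeled diltiazem. Kd calculated from concentration–response curves for inhibition of specific binding; ±SEM.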

For assay [2], the species on record is Oryctolagus cuniculus. In words: Vasorelaxant effects in circumferential strips of potassium-depolarized rabbit aorta. (IC50 in rabbit aorta strips contracted with KCl(95% confidence interval)). The format is functional, organism-based. The following applies: Oryctolagus cuniculus, Aorta. In a few lines:
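Circumferential strips of rabbit thoracic aorta, contracted by depolarization with 100 mM KCl, then exposed to various concentrations of compound.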

In assay [3] the test system is Rattus norvegicus. Nature of the assay: In vivo evaluation for the percentage decrease in blood pressure at 135 umol/kg administered through oral route in spontaneously hypertensive rats and observed for 0-6 h. The format is functional. The gist of the method:
(§1)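 Male spontaneously hypertensive rats, 15 weeks old, dosed by oral gavage at 135 μmol/kg. Blood pressure recorded directly via an indwelling abdominal aortic catheter exteriorized in the intrascapular region. Sampled over 20-s intervals every 5 min for 24 h. Value is the maximum percent fall in systolic pressure from predrug control within the stated period, mean of five rats.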

The test system of assay [4] is Rattus norvegicus. In words: In vivo evaluation for the percentage decrease in blood pressure at 270 umol/kg administered through oral route in spontaneously hypertensive rats and observed for 12-18 h. The format is functional.
Assay [5] concerns Rattus norvegicus. In words: In vivo evaluation for the percentage decrease in blood pressure at 135 umol/kg administered through oral route in spontaneously hypertensive rats and observed for 6-12 h. The format is functional. In a few lines: as §1

For the molecule `COc1ccc([C@@H]2Cc3ccccc3N(CCN(C)C)C(=O)[C@@H]2OC(C)=O)cc1.Cl`, the Kd in assay [1] came out at 5.1 µM. In addition, the IC50 in assay [2] came out at 4.7 µM. Further, the Decrease in assay [3] was determined as 8%; in assay [4], 13%; in assay [5] it was 8%.
